Rows were chosen to be rich in hits. Some 7.2% of all compounds tested hit in one or more screens of this group.
BAP1 inh – human BAP1 deubiquitinase inhibition; recombinant BAP1, Ub-AMC hydrolysis fluorescence kinetic; stronger effect = lower value; calls only at 20 µM; 72,000 compounds, 0.48% hits;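 active = activity remaining at or below 50% of control, provided the compound also passes the data quality filters; inactive = the rest, including low values that fail the filters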
Target sequence (Q92560 whole entry, looked up): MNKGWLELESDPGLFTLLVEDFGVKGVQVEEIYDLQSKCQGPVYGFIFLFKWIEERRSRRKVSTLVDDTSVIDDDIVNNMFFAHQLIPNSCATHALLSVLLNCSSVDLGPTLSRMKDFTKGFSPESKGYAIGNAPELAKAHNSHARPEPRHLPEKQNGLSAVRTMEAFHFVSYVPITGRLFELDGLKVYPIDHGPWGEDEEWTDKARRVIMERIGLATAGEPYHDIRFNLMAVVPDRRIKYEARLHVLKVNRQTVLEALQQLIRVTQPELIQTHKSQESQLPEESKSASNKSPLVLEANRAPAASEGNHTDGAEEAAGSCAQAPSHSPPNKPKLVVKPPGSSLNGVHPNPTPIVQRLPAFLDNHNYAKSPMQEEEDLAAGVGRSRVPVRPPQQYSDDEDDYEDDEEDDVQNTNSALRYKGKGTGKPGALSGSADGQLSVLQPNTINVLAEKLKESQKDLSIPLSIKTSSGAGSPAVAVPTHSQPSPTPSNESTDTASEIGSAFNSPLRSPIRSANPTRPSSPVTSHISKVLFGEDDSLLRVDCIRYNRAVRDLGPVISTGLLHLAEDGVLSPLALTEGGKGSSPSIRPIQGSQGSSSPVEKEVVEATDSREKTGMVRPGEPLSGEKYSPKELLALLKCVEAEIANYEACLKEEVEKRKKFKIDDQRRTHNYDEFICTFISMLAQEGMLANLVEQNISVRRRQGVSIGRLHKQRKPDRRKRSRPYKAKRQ
M1 ag – M1 muscarinic receptor agonism. 64,000 compounds, 3% hits. CHO-M1 cells, Fluo-4 calcium fluorescence, agonist mode; stronger effect = higher value. B-score at 10 µM;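 active = fluorescence rise, raw or as B-score row- and column-corrected plate score, outside the 99.7% band of its plate's samples, either direction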
M1 antagonist – M1 muscarinic receptor (rat) antagonism; CHO-M1 cells, Fluo-4 calcium, ACh EC80 antagonist mode; stronger effect = lower value; B-score at 10 µM; 64,000 compounds, 3.4% hits; P08482;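 active = calcium fluorescence response, raw or row-and-column corrected B-score, differing from the plate sample mean either way at a set confidence level, mostly lower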
D1 allo mod – allosteric modulators of human D1 dopamine receptor; P21728; 58,000 compounds, 5.9% hits; B-score at 10 µM; HEK293 D1, CRE-luciferase, dopamine EC30 potentiation; actives deviate in either direction;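 active = luminescence count or its row- and column-corrected plate score outside the 99.7% band of the plate's sample wells, on either side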
HEK293 NFkB inh – lowers PMA/ionomycin-induced NF-kB signal in HEK293 cells. HEK-293 NF-kB luciferase reporter, luminescence. inhibition, % at 3 µM. 62,000 compounds, 0.21% hits. AID 465;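 active = inhibition above the mean of all tested compounds plus 3 SD, cut at about 40% in these data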
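Timing: 1 h pretreatment, 16 h stimulation, 37 °C; system: HEK-293 cells with stable firefly luciferase reporter driven by four HIV NF-kB elements; doses: 3 µM once, 0.30% DMSO; measured by: luciferase luminescence; control set: DMSO and 10 µM reference inhibitor; repeats: single test; reagent: PMA plus ionomycin mix as NF-kB-activating stimulus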
DAT uptake mod – changed human dopamine transporter uptake under cocaine IC80 | LLC-PK1 hDAT cells, [14C]-dopamine uptake with cocaine IC80; actives deviate in either direction | B-score at 10 µM | Q01959 | AID 449768 | 110,000 compounds, 1.3% hits;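 active = Z score or B-score, a plate-position-corrected score, falls beyond the plate's 99.7% confidence bounds, in either direction; inactive = both scores lie inside the 99.7% bounds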
M1 antag conf – confirmation of rat M1 muscarinic receptor antagonists; shares compounds with M1 antagonist; CHO-M1 cells, Fluo-4 calcium, ACh EC80 antagonism; stronger effect = lower value; calcium response (max-min fluorescence) at 10 µM; 1,700 compounds, 43% hits;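 active = calcium response below the same-plate mean of wells given acetylcholine alone at its 80%-effect dose, minus 3 SD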
mGluR4 antag – acts on human mGluR4 in M1 antagonist selectivity test; shares compounds with M1 antagonist; CHO-mGluR4 calcium flux, Fluo-4 fluorescence, glutamate EC80; stronger effect = lower value; AID 678; 1,700 compounds, 0.9% hits; fluorescence response (max-min) at 10 µM;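 active = fluorescence response below the plate's average for near-maximal glutamate wells, less 3 SD of those wells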;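 note: raw unnormalized fluorescence span taken in the window right after glutamate addition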
Hits are given with their value; i = inactive; nt = no result given.

SMILES	BAP1 inh	M1 ag	M1 antagonist	D1 allo mod	HEK293 NFkB inh	DAT uptake mod	M1 antag conf	mGluR4 antag
O=C(c1ccccc1F)N1CCN(c2ccc([N+](=O)[O-])cc2Cl)CC1	i	nt	nt	nt	nt	nt	nt	nt
CC=CCOC(=O)C1=C(C)NC(=O)NC1c1ccc(CC)cc1 (centres undefined)	i	nt	nt	nt	nt	nt	nt	nt
C=C1c2ccccc2NC(=O)N1c1cccc(Cl)c1	i	nt	nt	nt	nt	nt	nt	nt
CCN(CC)CCCNC(=O)c1cc(-c2ccc(Cl)c(Cl)c2)on1	i	i	-3.01	i	i	i	474	i
CCc1nnc(NC(=O)Nc2ccccc2OC)s1	i	i	i	i	i	i	nt	nt
CCOC(=O)C1CCCN(c2cc(C)nc3cc(-c4ccc(Cl)cc4)nn23)C1 (centres undefined)	nt	nt	nt	nt	nt	i	nt	nt
COC(=O)c1cc2ccsc2n1CC(=O)N(C)c1ccccc1	i	i	i	i	i	i	nt	nt
O=C(NC1CC2CCC(C1)N2C(=O)NCc1ccccc1)C1CC1 (centres undefined)	i	i	-2.21	i	i	i	419	i
Cc1ccc(NC(=O)CSc2nnc(N3C(=O)c4ccccc4C3=O)s2)c(C)c1	i	nt	nt	nt	nt	nt	nt	nt
Cc1cc(C)c2cc(CN(CCO)C(=O)Nc3ccc(Cl)cc3)c(=O)[nH]c2c1	i	i	i	i	i	i	nt	nt
O=C1CSC(c2ccc(OC(F)F)cc2)N1c1ccc(Br)cc1 (centres undefined)	i	nt	nt	nt	nt	nt	nt	nt
c1nc(SCc2ccc3c(c2)OCO3)c2c3c(sc2n1)CCCC3	i	nt	nt	nt	nt	nt	nt	nt
O=S(=O)(c1ccc(Cl)cc1)N1CCC(N2CCCCCC2)CC1	i	i	-4.6	nt	nt	i	i	i
COC(=O)c1ccc(COc2ccc3c(=O)c(-c4ccc(C(=O)OC)o4)c(C)oc3c2)o1	i	nt	nt	nt	nt	nt	nt	nt
O=S(=O)(c1ccc(NCC2CCCCC2)nc1)N1CCOCC1	i	i	-4.29	i	i	i	554	i
Cc1ccc(C2CC(C(F)(F)F)n3nc(C(=O)NCC(C)C)c(Cl)c3N2)cc1 (centres undefined)	i	nt	nt	nt	nt	nt	nt	nt
CC1CCN(CCCNC(=O)c2coc3nc4ccccc4nc23)CC1	i	i	-4.84	i	i	i	390	i
CCOC(=O)c1cnc2c(C)cccc2c1NCc1ccco1	nt	i	-8.34	i	nt	i	321	i
CC(C)OC(=O)CSc1nnc(-c2ccc(O)cc2)n1Cc1ccccc1	i	i	-3.27	i	i	i	i	i
COC(=O)c1cc2sccc2n1Cc1nc(-c2ccc(OC)cc2)oc1C	i	i	-2.63	i	i	i	i	i
C=CSc1cccc2ncccc12	i	nt	nt	nt	nt	nt	nt	nt
CCN1CCN(c2ncc(C(=O)Nc3cc(Cl)ccc3OC)c3ccccc23)CC1	i	i	-21.4	i	i	nt	20.8	i
CCCCCc1ccc(C(=O)CCN(C)C)cc1	i	nt	nt	nt	nt	nt	nt	nt
O=C(Nc1nc2ccccc2s1)c1cc([N+](=O)[O-])ccc1Cl	i	nt	nt	nt	nt	nt	nt	nt
Cc1cc(/C=N/n2cnnc2)c(C)n1-c1ccc(OCc2ccc(F)cc2)cc1	i	i	-2.35	i	i	i	503	i
SMILES	BAP1 inh	M1 ag	M1 antagonist	D1 allo mod	HEK293 NFkB inh	DAT uptake mod	M1 antag conf	mGluR4 antag
CCCCC(c1nnnn1C1CCCC1)N1CCN(C(=O)c2ccco2)CC1 (centres undefined)	i	i	i	i	i	i	nt	nt
CCOC(=O)c1sc(NC(=O)CSc2nnc(C(C)C)n2C)nc1C	nt	nt	nt	nt	nt	i	nt	nt
CCOC(=O)N1CCC(N2C(=O)c3ccccc3C2Nc2cc(C(=O)OC)cc(C(=O)OC)c2)CC1 (centres undefined)	i	i	-2.8	i	i	i	i	i
CC(C)(C)P(=O)(CO)c1ccccc1 (centres undefined)	i	i	-2.5	i	i	i	i	i
CN(C)CCCN1c2ccccc2CCc2ccccc21	i	nt	nt	nt	nt	i	nt	i
CC(C)(O)C#CC#CCN1CCOCC1	i	i	-1.11	i	i	i	i	i
O=C(c1nn2c(c1Br)NC(c1ccco1)CC2C(F)(F)F)N1CCN(Cc2ccccc2)CC1 (centres undefined)	i	nt	nt	nt	nt	nt	nt	nt
COc1cc(C2N(c3ccc(F)cc3)C(=O)C3CCCN32)cc(OC)c1OC (centres undefined)	i	i	-4.36	i	i	i	i	i
O=C(c1ccc(Br)o1)N1CCN(c2ccc3nnc(-c4ccccc4)n3n2)CC1	i	i	-6.41	i	i	i	264	i
CCOC(=O)C1CCN(CC(O)COc2ccc(C(=O)CC)cc2)CC1 (centres undefined)	i	i	-3.31	i	i	i	i	i
CN1C=CC=C/C1=C1\SC(=S)N(C2CCCCC2)C1=O	nt	i	-6.09	i	nt	i	488	i
C=CCc1ccccc1OCCCCN1CCCC1	i	i	-3.4	-3	i	i	367	i
CCOC(=O)N1CCC(NC2CCCCCCC2)CC1	i	i	-11.5	i	i	i	100	i
O=C(c1cc2nc3c(c(C(F)(F)F)n2n1)CCc1ccccc1-3)N1CCN2CCCC2C1 (centres undefined)	i	i	-3.09	i	i	nt	343	i
CN1CCN(CC(=O)N2c3ccccc3C(=O)Nc3cccnc32)CC1	i	nt	nt	i	nt	nt	nt	i
COc1ccccc1-n1c(C)nnc1SCC(=O)Nc1cccc(C(C)=O)c1	i	i	-2.68	i	i	i	i	i
CCOc1ccc(C(=O)Nc2cc(-c3nc4ccccc4[nH]3)ccc2C)cc1Cl	i	nt	nt	nt	nt	nt	nt	nt
COc1ccccc1/C=c1\sc2nc(-c3cccs3)nn2c1=O	i	i	i	i	i	nt	nt	nt
Cc1ccc(C)c(N2C(=O)c3ccc(Oc4cccc(N)c4)cc3C2=O)c1	i	nt	nt	nt	nt	nt	nt	nt
CCN(CC)Cc1cc2ccccc2c2c1COC2	i	i	-2.32	i	i	i	473	i
CCN(CC)CCCNC(=O)c1cc2c(-c3ccc(Cl)cc3)nn(C)c2s1	i	i	-6.6	i	i	i	i	i
COC(=O)c1ccc(OCCN2C3=NCCN3c3ccccc32)cc1	i	i	-9.04	nt	i	i	440	i
Cn1c(CNc2nc3ccccc3n2C)nc2ccccc21	i	nt	nt	i	i	i	nt	nt
Cn1nnnc1SCC(=O)Nc1ccccn1	nt	nt	nt	nt	nt	i	nt	nt
CCCCCOC(=O)C1=C(C)NC2=C(C(=O)CC(C)(C)C2)C1c1ccccc1I (centres undefined)	i	nt	nt	nt	nt	nt	nt	nt

Assay outcomes (PubChem)
